The values below come from ChEMBL document CHEMBL3627660, “Tetrafluorophenoxymethyl ketone cruzain inhibitors with improved pharmacokinetic properties as therapeutic leads for Chagas' disease” (Bioorg Med Chem Lett, 2015).

Usually IC50 stands for the concentration that gives 50% inhibition. By Papp is commonly meant a coefficient for how fast a substance crosses the barrier. Usually Cmax stands for the highest concentration seen after dosing. By AUC is commonly meant the area under the concentration-time curve, a measure of exposure. Lower therefore signals less exposure. For orientation: half-life means the time needed for the level to fall by half in the phase considered. A higher half-life goes with slow decline. By clearance is commonly meant a measure of how efficiently the substance is removed, as volume per time.

The target of one data set is Cruzipain (Trypanosoma cruzi, UniProt P25779). Briefly: Inhibition of Trypanosoma cruzi recombinant cruzain using Z-FR-AMC as substrate after 5 mins by fluorescence assay.
Cruzipain, sequence (P25779 whole entry): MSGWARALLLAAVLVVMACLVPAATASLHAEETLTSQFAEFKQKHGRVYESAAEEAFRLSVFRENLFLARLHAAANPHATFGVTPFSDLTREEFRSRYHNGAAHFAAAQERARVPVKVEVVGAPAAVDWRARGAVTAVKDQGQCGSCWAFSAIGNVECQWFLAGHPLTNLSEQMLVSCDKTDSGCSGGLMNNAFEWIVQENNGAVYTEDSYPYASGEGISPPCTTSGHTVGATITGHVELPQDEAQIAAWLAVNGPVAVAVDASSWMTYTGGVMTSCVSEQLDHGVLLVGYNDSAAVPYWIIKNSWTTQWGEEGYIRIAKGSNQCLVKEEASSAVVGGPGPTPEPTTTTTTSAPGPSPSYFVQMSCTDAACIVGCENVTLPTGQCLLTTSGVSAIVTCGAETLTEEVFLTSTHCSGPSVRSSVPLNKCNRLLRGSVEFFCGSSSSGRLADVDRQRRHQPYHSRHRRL
The next data set deals with Trypanosoma cruzi. The experiment in a line: Antitrypanosomal activity against Trypanosoma cruzi infected in C2C12 cells after 72 hrs by DAPI staining. The note with it: C2C12, 72 h. It is filed as functional, organism-based.
The target of the next data set is Cytochrome P450 3A4 (Homo sapiens, UniProt P08684). Briefly: Inhibition of CYP3A4 (unknown origin). In kind it is ADME.
Cytochrome P450 3A4, sequence (P08684 whole entry): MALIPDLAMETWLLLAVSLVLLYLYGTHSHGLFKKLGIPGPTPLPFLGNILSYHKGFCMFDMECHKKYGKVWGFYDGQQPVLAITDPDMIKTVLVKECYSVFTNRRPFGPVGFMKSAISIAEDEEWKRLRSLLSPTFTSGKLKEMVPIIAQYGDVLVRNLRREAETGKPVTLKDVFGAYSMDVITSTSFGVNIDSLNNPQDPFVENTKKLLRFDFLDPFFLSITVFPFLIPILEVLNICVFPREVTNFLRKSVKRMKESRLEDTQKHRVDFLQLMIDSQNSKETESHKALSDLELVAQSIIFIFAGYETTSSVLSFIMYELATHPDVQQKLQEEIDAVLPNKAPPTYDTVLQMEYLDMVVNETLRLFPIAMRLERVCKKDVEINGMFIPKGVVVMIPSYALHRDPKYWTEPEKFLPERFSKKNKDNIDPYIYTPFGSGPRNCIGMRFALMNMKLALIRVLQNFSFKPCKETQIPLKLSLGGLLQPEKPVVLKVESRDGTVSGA
Another data set relates to MDCK. The experiment in a line: Apparent permeability from apical to basolateral side in MDCK cells assessed as per 10^-6 cells. It is filed as ADME, cell-based, Canis lupus familiaris. Conditions: dog.
Data set [1] is described as follows: Cmax in mouse at 40 mg/kg, po. In kind it is ADME, organism-based. Further details: dose 40 mg/kg, route oral. The note with it: in vivo. An outline of the steps: (§1)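 In vivo mouse pharmacokinetic study with two arms, intravenous at 10 mg/kg and oral at 40 mg/kg. Exposure parameters derived were AUC, T1/2, CL, Vss and oral bioavailability (F%).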
The nature of data set [2]: AUC in mouse at 10 mg/kg, iv. It is filed as ADME, organism-based. Conditions: in vivo.
A short description of data set [3]: AUC in mouse at 40 mg/kg, po. It is filed as ADME, organism-based. The note with it: in vivo.
Data set [4] is described as follows: Half life in mouse at 10 mg/kg, iv. It is filed as ADME, organism-based. Conditions: in vivo. Put shortly:
(§2)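 Mouse PK study with two dosing arms: 40 mg/kg orally and 10 mg/kg intravenously. The parameters derived were AUC, T1/2, CL, Vss and F%.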

Data set [5] is described as follows: Half life in mouse at 40 mg/kg, po. In kind it is ADME, organism-based. The note with it: in vivo. Put shortly:
as §2

Data set [6] in a line: Clearance in mouse at 10 mg/kg, iv. It is filed as ADME, organism-based. The note with it: in vivo. An outline of the steps: as §2
Data set [7] can be described thus: Volume of distribution at steady state in mouse at 10 mg/kg, iv. In kind it is ADME, organism-based. The note with it: in vivo, read-out: Vdss. An outline of the steps:
as §2

The subject of a further data set is Mus musculus. Briefly: Oral bioavailability in mouse at 40 mg/kg. In kind it is ADME, organism-based. Conditions: in vivo. Put shortly: as §2
A short description of data set [8]: Cmax in mouse at 10 mg/kg, iv. In kind it is ADME, organism-based. Further details: dose 10 mg/kg, route intravenous. Conditions: in vivo. An outline of the steps:
as §1

The nature of data set [9]: Half life in mice after oral dosing. Conditions: in vivo.

Consider `C[C@@](NCc1ccc2occc2c1)(c1cn(C(CCS(C)(=O)=O)C(=O)COc2c(F)c(F)cc(F)c2F)nn1)C1CCCC1` (some centres undefined), for which the IC50 at Cruzipain is 790 nM; in the data set on Trypanosoma cruzi it was 5 nM.

Take `CCCCC(C(=O)COc1c(F)c(F)cc(F)c1F)n1cc([C@@](C)(NC(=O)c2ccc3ncccc3c2)C(C)C)nn1` (some centres undefined): the IC50 on Cruzipain turned out to be 1350 nM; in the data set with Trypanosoma cruzi it was 700 nM.

Turning to `CC(C)[C@](C)(NCc1ccc2ncccc2c1)c1cn(C(CCS(C)(=O)=O)C(=O)COc2c(F)c(F)cc(F)c2F)nn1` (some centres undefined), the IC50 on Cytochrome P450 3A4 stood at 1200 nM; on Cruzipain it was 560 nM; in the data set on Trypanosoma cruzi it was 380 nM. Also, in the data set on MDCK, the Papp is reported as 3.49 ×10⁻⁶ cm/s.

Take `COCCC(C(=O)COc1c(F)c(F)cc(F)c1F)n1cc([C@@](C)(NCc2ccc3ncccc3c2)C(C)C)nn1` (some centres undefined): the IC50 was determined as 340 nM at Cruzipain and 2 nM in the data set on Trypanosoma cruzi.

`CCCCC(C(=O)COc1c(F)c(F)cc(F)c1F)n1cc([C@@](C)(NCc2ccncc2)C(C)C)nn1` (some centres undefined): the IC50 at Cruzipain worked out at 1100 nM; with Trypanosoma cruzi, 143 nM.

In the case of `CCCCC(C(=O)COc1c(F)c(F)cc(F)c1F)n1cc([C@@](C)(NC(=O)c2ccncc2)C(C)C)nn1` (some centres undefined), the figures for the IC50 at Cruzipain and in the data set with Trypanosoma cruzi were 23000 nM and 1600 nM, respectively.

In data set [1], `CCCCC(C(=O)COc1c(F)c(F)cc(F)c1F)n1cc([C@@](C)(NCc2ccc3ncsc3c2)C(C)C)nn1` (some centres undefined) yielded a Cmax of 1230 ng/mL. Moreover, the IC50 at Cytochrome P450 3A4 was determined as 300 nM; at Cruzipain, 37 nM; in the data set on Trypanosoma cruzi, 2 nM. Further, the Papp in the data set on MDCK is listed as 2.26 ×10⁻⁶ cm/s. Moreover, the AUC worked out at 9610 ng·h/mL in [2] and 6570 ng·h/mL in data set [3]. Further, the results for the half-life in data set [4] and in data set [5] were 5.67 h and 3.41 h, respectively. The compound also yielded a clearance in [6] of 16.6 mL/min/kg. Moreover, the Vd in data set [7] was 6.5 L/kg. Besides, in the data set with Mus musculus, the F is 19.1%.

On to `CCCCC(C(=O)COc1c(F)c(F)cc(F)c1F)n1cc([C@@](C)(NC(=O)c2ccc3ncsc3c2)C(C)C)nn1` (some centres undefined), for which the figures for the IC50 on Cruzipain and in the data set on Trypanosoma cruzi were 3590 nM and 650 nM, respectively.

As to `CC(C)[C@](C)(NCc1ccc2ncsc2c1)c1cn(C(CCS(C)(=O)=O)C(=O)COc2c(F)c(F)cc(F)c2F)nn1` (some centres undefined), the IC50 came out at 125 nM at Cruzipain and 12 nM with Trypanosoma cruzi.

In the case of `COCCC(C(=O)COc1c(F)c(F)cc(F)c1F)n1cc([C@@](C)(NCc2ccc3ncsc3c2)C(C)C)nn1` (some centres undefined), the half-inhibitory concentration (IC50) at Cruzipain came out at 63 nM; with Trypanosoma cruzi it was 44 nM.

For the compound `CCCCC(C(=O)COc1c(F)c(F)cc(F)c1F)n1cc([C@@](C)(NCc2ccc3ncsc3c2)C2CCCC2)nn1` (some centres undefined), the values for the IC50 on Cruzipain and in the data set on Trypanosoma cruzi were 5 nM and 3 nM, respectively.

In the case of `C[C@@](NCc1ccc2ncsc2c1)(c1cn(C(CCS(C)(=O)=O)C(=O)COc2c(F)c(F)cc(F)c2F)nn1)C1CCCC1` (some centres undefined), the IC50 on Cytochrome P450 3A4 stood at 200 nM; at Cruzipain, 25 nM; with Trypanosoma cruzi, 10 nM. The Papp in the data set on MDCK was determined as 6.8 ×10⁻⁶ cm/s.

For `COCCC(C(=O)COc1c(F)c(F)cc(F)c1F)n1cc([C@@](C)(NCc2ccc3ncsc3c2)C2CCCC2)nn1` (some centres undefined), the IC50 on Cruzipain is 124 nM; in the data set on Trypanosoma cruzi, 7 nM.

Consider `CC(C)[C@](C)(NCc1ccc2occc2c1)c1cn(C(CCS(C)(=O)=O)C(=O)COc2c(F)c(F)cc(F)c2F)nn1` (some centres undefined), for which the IC50 came to 880 nM at Cruzipain and 3 nM in the data set with Trypanosoma cruzi.

As to `CCCCC(C(=O)COc1c(F)c(F)cc(F)c1F)n1cc([C@@](C)(NCc2ccn3nccc3n2)C(C)C)nn1` (some centres undefined), the IC50 on Cytochrome P450 3A4 came out at 314 nM; on Cruzipain, 75 nM; in the data set on Trypanosoma cruzi, 8 nM. Also, in the data set with MDCK, the Papp came to 15.1 ×10⁻⁶ cm/s.

`CCCCC(C(=O)COc1c(F)c(F)cc(F)c1F)n1cc([C@@](C)(NCc2ccn3nccc3n2)C2CCCC2)nn1` (some centres undefined): the IC50 was 263 nM on Cytochrome P450 3A4 and 3 nM at Cruzipain. Moreover, the Papp in the data set with MDCK was found to be 2.9 ×10⁻⁶ cm/s. The area under the curve (AUC) was 5370 ng·h/mL in [2] and 8110 ng·h/mL in data set [3]. For the same compound, the half-life was 3.04 h in data set [4] and 2.32 h in data set [5]. Moreover, the clearance in [6] came to 30.7 mL/min/kg. Besides, the Vd in data set [7] amounted to 4.19 L/kg. Also, the F in the data set on Mus musculus stood at 37%.

Take `CC(C)[C@](C)(NCc1ccn2nccc2n1)c1cn(C(CCS(C)(=O)=O)C(=O)COc2c(F)c(F)cc(F)c2F)nn1` (some centres undefined): the IC50 on Cruzipain worked out at 467 nM; in the data set with Trypanosoma cruzi, 2340 nM.

As for `COCCC(C(=O)COc1c(F)c(F)cc(F)c1F)n1cc([C@@](C)(NCc2ccn3nccc3n2)C2CCCC2)nn1` (some centres undefined), the IC50 at Cruzipain stood at 2820 nM; with Trypanosoma cruzi, 20 nM.

For `CCCCC(C(=O)COc1c(F)c(F)cc(F)c1F)n1cc([C@@](C)(NCc2ccc3ncccc3c2)C2CCCC2)nn1` (some centres undefined), the IC50 on Cytochrome P450 3A4 turned out to be 260 nM; on Cruzipain, 27 nM; in the data set on Trypanosoma cruzi it was 15 nM. Moreover, the Papp in the data set with MDCK is 0.48 ×10⁻⁶ cm/s. The AUC in data set [2] was 8710 ng·h/mL; in [3] it was 8100 ng·h/mL. Also, the half-life in data set [4] is 4.2 h; in [5] it was 3 h. The compound further displayed a clearance in data set [6] of 19 mL/min/kg. Further, the Vd in data set [7] worked out at 5.4 L/kg. Moreover, the F with Mus musculus is 23%.

For the compound `CCCCC(C(=O)COc1c(F)c(F)cc(F)c1F)n1cc([C@@](C)(NCc2ccc3ncccc3c2)C(C)C)nn1` (some centres undefined), the peak concentration (Cmax) was 833 ng/mL in data set [1] and 4130 ng/mL in data set [8]. Also, the IC50 stood at 3800 nM on Cytochrome P450 3A4 and 22 nM in the data set with Trypanosoma cruzi. The Papp in the data set on MDCK is 3.02 ×10⁻⁶ cm/s. For the same compound, the AUC in data set [2] was 4670 ng·h/mL; in [3], 3860 ng·h/mL. Also, the half-life in [4] is 2.95 h; in data set [5], 3.34 h; in data set [9], 3.3 h. In data set [6], this compound came in with a clearance of 36.2 mL/min/kg. Moreover, the Vd in data set [7] stood at 4.2 L/kg. The compound further yielded a F in the data set with Mus musculus of 21%.
